SIRT5 inh – inhibitors of human sirtuin-5 desuccinylase; Q9NXA8; Purified SirT5, succinyl-peptide AMC, trypsin-coupled fluorescence; inhibition, % at 15 µM; 330,000 tested, 1.1% active; AID 652115; in the data active = inhibition above about 15%
ERAP1 HTS inh – blocks human ERAP1 aminopeptidase activity. recombinant ERAP1, Leu-AMC fluorescence, 60 min. inhibition, % at 10.7 µM. 340,000 tested, 0.15% active. AID 652197;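 active = mean replicate inhibition of at least 30%, or all replicates individually reaching that 30% level; inactive = mean below 30% and not every replicate reaching it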
S100A4 inh HTS – blocks human S100A4 binding to myosin IIA peptide; P26447; S100A4/TAMRA-MyoIIA peptide fluorescence polarization; inhibition, % at 10.7 µM; 360,000 tested, 0.14% active;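 active = mean inhibition of at least 70% across replicates, with every replicate also reaching that level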
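Material: S100A4 monomer protein / Buffer or medium: 50 mM HEPES pH 7.2, 10 mM CaCl2, 100 mM KCl / Times: 5 min incubation before reading / Benchmarks: neutral control DMSO, positive control TFP / Reagent: labelled myosin peptide probe, 5 nM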
Ecoli rRNA inh – selective bacterial rRNA inhibition in E. coli | GFP signal change (wild-type ribosome), % (test concentration not listed) | AID 720706 | E. coli WT GFP vs humanized-ribosome RFP mutants, fluorescence, 24 h; active compounds read low; DMSO median 0, no signal -100 | 350,000 tested, 1.6% active;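 active = significant combined selectivity score with lowered wild-type GFP, culture density cut under 30%, mutant RFP and density less affected; inactive = any of these conditions unmet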
MLL AF4-AF9 inh – MLL-AF4/AF9 protein interaction inhibition; AlphaScreen, biotin-AF4 peptide binding to FLAG-AF9; AID 651704; inhibition, % at 10 µM; P42568; 350,000 tested, 0.47% active;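 active = every replicate reaching a set inhibition limit, whatever the replicate mean, cut at about 25% in these data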
E-selectin induc – E-selectin induction on HUVECs; P16581; HUVEC E-selectin immunofluorescence imaging; normalized: neutral wells 0, TNF-alpha wells 100; activation, % at 7.58 µM; 260,000 tested, 0.37% active;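 active = mean E-selectin-positive cell signal at least 10% of the positive control, reached in at least 60% of replicates, without over 20% cell loss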
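System: HUVEC, human umbilical vein endothelial cells; quantity: 3,000 cells/well; buffer or medium: EGM-2 medium, gelatin-coated wells; dosing: single-point compound dose; detection: immunofluorescence imaging; evaluation: % PE-positive cells; benchmarks: TNF-alpha, DMSO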
Of the large screens only hits and unclear results are named; the others gave an inactive call; ! = repeats disagree. This is a sample that favours compounds with a hit; in the whole collection about 3.4% have one here.

CC(C)CC#Cc1ccc2c(c1)O[C@H](CN(C)Cc1ccc3c(c1)OCO3)[C@@H](C)CN([C@H](C)CO)S2(=O)=O	none
Cc1cc2oc(=O)cc(CN3CCCC3)c2cc1C	none
CCN(Cc1ccccc1)C(=O)CSc1nc(C)cc(=O)[nH]1	SIRT5 inh 22 (no result: E-selectin induc)
O=C(CSc1nnnn1C1CCCC1)c1ccc2c(c1)OCCO2	none (no result: MLL AF4-AF9 inh, E-selectin induc)
Cc1ccc2ccccc2c1COC(=O)c1nonc1N	Ecoli rRNA inh -23 (no result: E-selectin induc)
O=C(c1ccc(F)cc1)N1C[C@@H]2[C@H](c3ccccc31)[C@H](CO)N2C(=O)c1ccccc1	none
NC(=O)C1CCN(C(=O)CN(C2CCCCC2)S(=O)(=O)c2ccc(F)cc2)CC1	Ecoli rRNA inh -25.5 (no result: E-selectin induc)
OC[C@H]1[C@@H](c2ccc(-c3ccccc3)cc2)[C@@H]2CN(CCC(F)(F)F)CCCCN12	none
CCN(CC)c1ccc(/C=N/NC(=O)c2ccc(Br)o2)cc1	Ecoli rRNA inh -23
C[C@H](CO)N1C[C@H](C)[C@H](CN(C)CC2CC2)Oc2ccc(NS(C)(=O)=O)cc2CC1=O	none
O=C(NC(=S)NNC(=O)c1cnccn1)c1ccc(F)cc1	none
CO[C@@H]1CC[C@@H]2CCN(C)C(=O)[C@@H](C)CN(C)C(=O)c3cccc(C#N)c3OC[C@@H]1O2	none
C[C@@H]1CCCCO[C@H](CN(C)C(=O)Nc2ccc(C(F)(F)F)cc2)[C@@H](C)CN([C@@H](C)CO)C(=O)c2cc(NS(=O)(=O)c3ccc(Cl)cc3)ccc2O1	none
COC(CN1CCc2c(C)nc3c(C#N)cnn3c21)OC	SIRT5 inh 17
CNC[C@H]1Oc2c(N)cccc2C(=O)N(C)C[C@H]1C	none (no result: SIRT5 inh, ERAP1 HTS inh, S100A4 inh HTS, MLL AF4-AF9 inh, E-selectin induc)
C[C@H](CO)N1C[C@H](C)[C@H](CN(C)C)Oc2ccc(NC(=O)NC3CCCCC3)cc2C1=O	none (no result: SIRT5 inh, E-selectin induc)
C[N+]1(CCOC(=O)C2(c3ccccc3)CCCC2)CCCCC1	ERAP1 HTS inh 67
COc1ccc(S(=O)(=O)Nc2cccc3c2O[C@@H](CN(C)S(=O)(=O)c2c(C)noc2C)[C@H](C)CN([C@@H](C)CO)C3=O)cc1	S100A4 inh HTS 127.2
COc1ccc(NC(=O)c2cc(C3CC3)nc3c2cnn3C(C)C)cc1OC	SIRT5 inh 16.2
N#Cc1c(SCC(=O)Nc2nncs2)sc2c(O)cc(=O)[nH]c12	SIRT5 inh 43 (no result: E-selectin induc)
CCC(=O)N(C)C[C@H]1Oc2cc(-c3ccccc3)ccc2S(=O)(=O)N([C@@H](C)CO)C[C@@H]1C	none
O=[N+]([O-])c1ccc2nc(NN=Cc3ccc(O)cc3)sc2c1	Ecoli rRNA inh -12 (no result: SIRT5 inh, E-selectin induc)
C[C@@H]1CN([C@H](C)CO)C(=O)c2cc(NS(=O)(=O)c3cccs3)ccc2O[C@H]1CN(C)Cc1ccc(Cl)c(Cl)c1	none
C[C@H](CO)N1C[C@H](C)[C@H](CN(C)S(C)(=O)=O)Oc2ccc(NC(=O)Cc3cn(C)c4ccccc34)cc2C1=O	none
S=C(c1cn(Cc2ccccc2)c2ccccc12)N1CCOCC1	Ecoli rRNA inh -29
COc1cccc(-n2nnnc2SCC(=O)NCc2ccc3c(c2)OCO3)c1	Ecoli rRNA inh -21 (no result: E-selectin induc)
CC(C)NC(=O)Nc1cccc2c1O[C@H](CN(C)Cc1ccc(Cl)c(Cl)c1)[C@H](C)CN([C@@H](C)CO)C2=O	E-selectin induc 30
COc1cc(NC(=O)c2ccccc2Cl)c2ncccc2c1	none (no result: SIRT5 inh, E-selectin induc)
O=C(Cn1c(=O)oc2ccccc21)Nc1cccc(Cl)c1	SIRT5 inh 28 (no result: E-selectin induc)
CC(=O)NC(Cc1ccc(F)c(F)c1)C(=O)NC1CCN(c2c(Cc3ccccc3)c(C)nc3ncnn23)CC1 (centres undefined)	none (no result: E-selectin induc)
C[C@H](CO)N1C[C@H](C)[C@@H](CN(C)C(=O)Cc2cccnc2)Oc2cc(C#Cc3ccccc3F)ccc2S1(=O)=O	none
